pEC50: −log10 of the molar value. The source made the active and inactive calls. No cut-off for these calls is given here.
Columns and labels:
[1] = biological target: Melatonin receptor type 1A (Homo sapiens, UniProt P48039); assay: Agonist activity at human MT1 receptor expressed in HEK293 cells after 24 hrs by Fluo-8 dye-based calcium assay; type: functional, cell-based
In short: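 Fluo-8 calcium flux in HEK293 cells stably expressing human MT1 or MT2, grown in DMEM + 10% FBS at 37 °C, seeded 4×10^4/well and incubated 24 h. Compounds in DMSO/HBSS at several concentrations; fluorescence read at room temperature (ex 485, em 525 nm). Triplicate wells, three independent experiments; EC50 by nonlinear regression.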

[2] = system: Mus musculus; assay: Toxicity in Kunming mouse assessed as effect in spontaneous locomotor activity by measuring total distance travelled at 10 to 40 mg/kg, po by open field test; type: organism-based; details: in vivo
In short: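 Male Kunming mice, 18–20 g, group-housed at 22 ± 2 °C on 12 h light/dark, given oral doses of 10, 20 or 40 mg/kg before behavioural testing. Each animal placed in the centre of a black open-field box (24 × 24 × 40 cm) for 30 s adaptation, then explored freely for 6 min. Line crossings and distance recorded. Mean ± SEM, n = 10.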

[3] = system: Mus musculus; assay: Effect on 5-hydroxytryptamine level in Kunming mouse frontal cortex at 40 mg/kg, po treated for 7 days by HPLC-ECD analysis; type: functional, organism-based
In short: (§1)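 Male Kunming mice (18–20 g) given vehicle or 40 mg/kg for 7 days, then killed by cervical dislocation. Frontal cortex, hippocampus, striatum, hypothalamus and thalamus dissected on ice, homogenized in ice-cold 0.2 M perchloric acid with 0.1 mM EDTA, centrifuged 15,000 rpm, 20 min, 4 °C. Supernatant analysed by HPLC-ECD at +0.50 V; phosphate/octanesulfonate mobile phase pH 3.0 with 12% methanol. Levels in ng/g, mean ± SEM.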

[4] = system: Mus musculus; assay: Increase in 5-hydroxyindole-3-acetic acid level in Kunming mouse hypothalamus at 40 mg/kg, po treated for 7 days by HPLC-ECD analysis; type: functional, organism-based; in short: as §1
[5] = system: Mus musculus; assay: Increase in ratio of 5-hydroxyindole-3-acetic acid to 5-hydroxytryptamine level in Kunming mouse frontal cortex at 40 mg/kg, po treated for 7 days by HPLC-ECD analysis; type: functional, organism-based; in short: as §1
[6] = system: Mus musculus; assay: Increase in 4-hydroxy-3-methoxyphenylacetic acid level in Kunming mouse thalamus at 40 mg/kg, po treated for 7 days by HPLC-ECD analysis; type: functional, organism-based; in short: as §1
[7] = system: Mus musculus; assay: Increase in ratio of 3,4-dihydroxyphenylacetic acid and 4-hydroxy-3-methoxyphenylacetic acid to dopamine level in Kunming mouse frontal cortex at 40 mg/kg, po treated for 7 days by HPLC-ECD analysis; type: functional, organism-based; in short: as §1
[8] = system: Mus musculus; assay: Increase in ratio of 3,4-dihydroxyphenylacetic acid and 4-hydroxy-3-methoxyphenylacetic acid to dopamine level in Kunming mouse thalamus at 40 mg/kg, po treated for 7 days by HPLC-ECD analysis; type: functional, organism-based; in short: as §1
[9] = system: Rattus norvegicus; assay: Toxicity in Sprague-Dawley rat assessed as caustic injuries at 2000 mg/kg, po measured over 4 hrs; type: organism-based; details: in vivo
In short: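 Following OECD 425, adult SD rats (180–220 g), six per group: vehicle (0.5% CMC-Na) controls, plus males and females given 2000 mg/kg orally. Watched continuously for 4 h for behaviour, breathing, cutaneous, sensory and gastrointestinal signs, then hourly to 24 h and every 6 h for the next 48 h.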

[10] = Drug metabolism in Sprague-Dawley rat feces assessed as 5'-(1-hydroxyallyl)-5-propyl-2'-((2S,3R,4S,5S,6R)-3,4,5-trihydroxy-6-(hydroxymethyl)tetrahydro-2H-pyran-2-yloxy)biphenyl-2-yl hydrogen sulfate formation at 100 mg/kg, po by UPLC-IT-TOF-MS analysis; type: ADME, organism-based; details: in vivo
In short: (§2)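 Rats (n = 6) housed in metabolic cages received 100.0 mg/kg orally; controls received 0.5% CMC-Na. Plasma, urine and faeces were collected and analyzed by LC-IT-TOF-MS on a C18 column at 30 °C. Gradient 5–100% acetonitrile with 0.05% formic acid over 18 min at 0.2 mL/min; positive and negative ion MS/MS.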

[11] = Drug metabolism in Sprague-Dawley rat feces assessed as 2'-hydroxy-5'-(1-hydroxyallyl)-5-propylbiphenyl-2-yl hydrogen sulfate formation at 100 mg/kg, po by UPLC-IT-TOF-MS analysis; type: ADME, organism-based; details: in vivo; in short: as §2
[12] = Drug metabolism in Sprague-Dawley rat feces assessed as (2S,3S,4S,5R,6S)-3,4,5-trihydroxy-6-(5-(1-hydroxyallyl)-5'-(2-hydroxypropyl)-2'-methoxybiphenyl-2-yloxy)tetrahydro-2H-pyran-2-carboxylic acid formation at 100 mg/kg, po by UPLC-IT-TOF-MS analysis; type: ADME, organism-based; details: in vivo; in short: as §2
[13] = Drug metabolism in Sprague-Dawley rat urine assessed as (2S,3R,4S,5S,6R)-2-(5'-allyl-2'-hydroxy-5-(1-hydroxyallyl)biphenyl-2-yloxy)-6-(hydroxymethyl)tetrahydro-2H-pyran-3,4,5-triol formation at 100 mg/kg, po by UPLC-IT-TOF-MS analysis; type: ADME, organism-based; details: in vivo
In short: (§3)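 Male/unspecified SD rats (n = 6) housed individually in metabolic cages, dosed orally at 100.0 mg/kg; controls given 0.5% CMC-Na orally. Plasma, urine and faeces collected. LC-IT-TOF-MS on C18 column at 30 °C, formic acid (0.05%) water/acetonitrile gradient 5–100% B over 18 min, 0.2 mL/min; positive and negative ion modes with automatic MS/MS.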

[14] = Drug metabolism in Sprague-Dawley rat feces assessed as (2S,3R,4S,5S,6R)-2-(5'-allyl-2'-hydroxy-5-(1-hydroxyallyl)biphenyl-2-yloxy)-6-(hydroxymethyl)tetrahydro-2H-pyran-3,4,5-triol formation at 100 mg/kg, po by UPLC-IT-TOF-MS analysis; type: ADME, organism-based; details: in vivo; in short: as §2
[15] = Drug metabolism in Sprague-Dawley rat urine assessed as (2S,3S,4S,5R,6S)-6-(5-acryloyl-2'-hydroxy-5'-(1-hydroxyallyl)biphenyl-2-yloxy)-3,4,5-trihydroxytetrahydro-2H-pyran-2-carboxylic acid formation at 100 mg/kg, po by UPLC-IT-TOF-MS analysis; type: ADME, organism-based; details: in vivo; in short: as §3
[16] = Drug metabolism in Sprague-Dawley rat feces assessed as (2S,3S,4S,5R,6S)-6-(5-acryloyl-2'-hydroxy-5'-(1-hydroxyallyl)biphenyl-2-yloxy)-3,4,5-trihydroxytetrahydro-2H-pyran-2-carboxylic acid formation at 100 mg/kg, po by UPLC-IT-TOF-MS analysis; type: ADME, organism-based; details: in vivo; in short: as §2
[17] = Drug metabolism in Sprague-Dawley rat plasma assessed as 1-(5'-allyl-2'-hydroxy-6-((2S,3R,4S,5S,6R)-3,4,5-trihydroxy-6-(hydroxymethyl)tetrahydro-2H-pyran-2-yloxy)biphenyl-3-yl)prop-2-en-1-one formation at 100 mg/kg, po by UPLC-IT-TOF-MS analysis; type: ADME, organism-based; details: in vivo; in short: as §2
[18] = Drug metabolism in Sprague-Dawley rat plasma assessed as 5,5'-bis(1-hydroxyallyl)biphenyl-2,2'-diol formation at 100 mg/kg, po by UPLC-IT-TOF-MS analysis; type: ADME, organism-based; details: in vivo; in short: as §3
[19] = Drug metabolism in Sprague-Dawley rat urine assessed as 5,5'-bis(1-hydroxyallyl)biphenyl-2,2'-diol formation at 100 mg/kg, po by UPLC-IT-TOF-MS analysis; type: ADME, organism-based; details: in vivo; in short: as §3
[20] = Drug level in Sprague-Dawley rat urine at 100 mg/kg, po by UPLC-IT-TOF-MS analysis; type: ADME, organism-based; details: in vivo; in short: as §2
[21] = Drug metabolism in Sprague-Dawley rat feces assessed as 5,5'-diallylbiphenyl-2,2'-diol formation at 100 mg/kg, po by UPLC-IT-TOF-MS analysis; type: ADME, organism-based; details: in vivo; in short: as §2

Sequence of Melatonin receptor type 1A (P48039 whole entry): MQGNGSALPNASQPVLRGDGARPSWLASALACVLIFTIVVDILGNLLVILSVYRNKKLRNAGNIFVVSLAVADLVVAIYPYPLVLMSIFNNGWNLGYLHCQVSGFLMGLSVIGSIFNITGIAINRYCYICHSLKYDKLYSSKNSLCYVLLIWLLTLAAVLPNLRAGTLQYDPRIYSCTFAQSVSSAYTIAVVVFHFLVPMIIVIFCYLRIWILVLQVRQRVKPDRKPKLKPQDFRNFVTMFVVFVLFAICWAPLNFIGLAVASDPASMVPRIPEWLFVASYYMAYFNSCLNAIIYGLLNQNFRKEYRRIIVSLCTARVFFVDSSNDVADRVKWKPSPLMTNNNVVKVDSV

## C=CCc1ccc(O)c(-c2cc(CC=C)ccc2O[C@@H]2O[C@H](CO)[C@@H](O)[C@H](O)[C@H]2O)c1
[1]
  pEC50: 3.40
[2]
  Activity: Non-Toxic
[3]
  Activity: inactive
[4]
  Activity: Active
[5]
  Activity: Active
[6]
  Activity: Active
[7]
  Activity: Active
[8]
  Activity: Active
[9]
  Activity: Non-Toxic
[10]
  Drug metabolism: Metabolite_Detected
[11]
  Drug metabolism: Metabolite_Detected
[12]
  Drug metabolism: Metabolite_Notdetected
[13]
  Drug metabolism: Metabolite_Detected
[14]
  Drug metabolism: Metabolite_Notdetected
[15]
  Drug metabolism: Metabolite_Detected
[16]
  Drug metabolism: Metabolite_Notdetected
[17]
  Drug metabolism: Metabolite_Notdetected
[18]
  Drug metabolism: Metabolite_Notdetected
[19]
  Drug metabolism: Metabolite_Detected
[20]
  Drug uptake: Not Active
[21]
  Drug metabolism: Metabolite_Detected
